Reference: ChEMBL document CHEMBL3792346, “Thiazolino 2-Pyridone Amide Inhibitors of Chlamydia trachomatis Infectivity” (J Med Chem, 2016)

Legend:
Chlamydia trachomatis [1] = assay: Drug uptake in Chlamydia trachomatis serovar LGV-L2 inclusion infected in human HeLa cells at 1 uM after 48 hrs by laser confocal microscopy; format: ADME, organism-based
In short: (§1)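 HeLa on coverslips infected with LGV-L2 at MOI 0.5 in HBSS; after 60 min, fresh medium with fluorescent compound or BODIPY control (1 µM) added, left to 48 hpi; PBS-washed, 4% paraformaldehyde fixed, Triton-permeabilized, BSA-blocked, anti-MOMP/rhodamine stained; confocal imaging, 60× oil, Z-stack projections; ≥2 independent experiments.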

Chlamydia trachomatis [2] = assay: Drug uptake in Chlamydia trachomatis serovar LGV-L2 inclusion infected in human HeLa cells at 1 uM coadministered with 8-Cyclopropyl-7-(naphthalen 1-ylmethyl)-5-oxo-N-(3-methylphenyl)-2,3-dihydro-5H-[1,3]thiazolo[3,2-a]pyridine-3-carboxamide after 48 hrs by laser confocal microscopy; format: ADME, organism-based
In short: (§2)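 Infected HeLa (LGV-L2, MOI 0.5) given 1 µM fluorescent analogue alone or with equimolar competitor, added together directly after infection and kept to end; fixed, anti-MOMP stained, confocal imaged with identical settings; fluorescence per inclusion divided by inclusion area in >40 inclusions; two-tailed t-test; ≥2 independent experiments.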

Chlamydia trachomatis [3] = assay: Antimicrobial activity against Chlamydia trachomatis serovar LGV-L2 infected in human HeLa cells at 2.5 uM after 48 hrs; format: functional
In short: (§3)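 HeLa cells infected with LGV-L2 at MOI 0.1-0.5; compounds added at 1 hpi, tested at 2.5 µM then 5 or 10 µM or 1, 0.5, 0.25, 0.1 µM; after ~48 h, osmotic lysis, SPG restored, 10-fold dilutions reinfect fresh HeLa; IFUs counted by automated imaging versus DMSO; Reinfect95 = lowest concentration consistently giving 95% IFU reduction; ≥2 experiments in triplicate.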

Chlamydia trachomatis [4] = assay: Drug uptake in Chlamydia trachomatis serovar LGV-L2 inclusion infected in human HeLa cells at 1 uM coadministered with 6-Amino-8-cyclopropyl-7-(naphthalen-1-ylmethyl)-5-oxo-N-phenyl-2,3-dihydro-5H-[1,3]thiazolo[3,2-a]pyridine 3-carboxamide after 48 hrs by laser confocal microscopy; format: ADME, organism-based; in short: as §2
[5] = 1-octanol-potassium phosphate buffer distribution co-efficient, log D of the compound incubated overnight at pH 7.4 by shake-flask method
Chlamydia trachomatis [6] = assay: Antimicrobial activity against Chlamydia trachomatis serovar LGV-L2 infected in human HeLa cells assessed as concentration require to reduce relative inclusion forming units by 95% after 48 hrs; format: functional; in short: as §3
Chlamydia trachomatis [7] = assay: Antimicrobial activity against Chlamydia trachomatis serovar D infected in human HeLa cells assessed as decrease in relative inclusion forming units measured 44 to 48 hrs post infection by DAPI staining-based assay; format: functional, organism-based
[8] = Effect on growth of Lactobacillus crispatus CCUG 27076A at 50 uM after 48 hrs
In short: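 L. crispatus CCUG 27076A in MRS broth at 37 °C, 5% CO2; overnight culture diluted 1:20 and grown 48 h with 50 µM compound or 1% DMSO.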

[9] = Cytotoxicity against human HeLa cells assessed as cell viability at 25 uM after 48 hrs by resazurin assay relative to control; format: cell-based; conditions: read-out: Activity
In short: (§4)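 Uninfected HeLa seeded in RPMI, next day switched to colorless DMEM with 10% FBS, 2 mM glutamine; compounds added in triplicate, 48 h at 37 °C; resazurin added, 3 h at 37 °C dark; fluorescence ex 535/em 595 nm; cell-free wells with compound check direct resazurin reduction; mean of three experiments in triplicate, SD over nine replicates.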

Chlamydia trachomatis [10] = assay: Antimicrobial activity against Chlamydia trachomatis serovar LGV-L2 infected in human HeLa cells assessed as decrease in relative inclusion forming units measured 44 to 48 hrs post infection by DAPI staining-based assay; format: functional, organism-based
In short: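 HeLa229 cells infected with serovar LGV-L2 at MOI 0.3; compounds in DMSO added at 1 hpi as 8-step halving dilutions from 2 to 0.0156 µM; after 44-48 h, osmotic lysis with cold water, SPG restored, lysate 10-fold serially diluted onto fresh HeLa; after 44-48 h, methanol-fixed, anti-Chlamydia/FITC stained, IFUs counted by automated scanner relative to DMSO; EC50 by nonlinear regression, ≥3 independent experiments.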

[11] = Dissociation constant, pKa of the compound by UV-visible spectrophotometry; format: physicochemical
In short: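 Spectrophotometric titration: 2–5 µL of 10 mM DMSO stock in phosphate buffer with 20-50% (wt/wt) methanol cosolvent and ISA water; titrated pH 2-12 high to low under argon at 25 ± 1 °C, UV–vis spectra by D-PAS; electrode blank-calibrated pH 1.8-12.0 each run; precipitation monitored at 500 nm.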

Candida albicans = assay: Effect on growth of Candida albicans SC314 at 50 uM measured every 2 hrs by microscopy; format: organism-based; conditions: in vivo
In short: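 C. albicans SC314 grown overnight at 30 °C, diluted to OD600 0.05, grown to OD600 0.2, then compound added at 10 and 50 µM and grown to saturation; sampled every 2 h for microscopic yeast:hyphal ratio.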

[12] = Cytotoxicity against human HeLa cells assessed as cell viability at 10 uM after 48 hrs by resazurin assay relative to control; format: cell-based; conditions: read-out: Activity; in short: as §4
Escherichia coli = assay: Effect on growth of Escherichia coli MW100 at 50 uM incubated for 8 hrs measured every hour during incubation; format: organism-based; conditions: in vivo
In short: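 E. coli MW100 overnight LB cultures at 37 °C diluted to OD600 0.05 in LB with DMSO or 50 µM compound; grown 8 h with OD600 read hourly and visual inspection; triplicate.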

Chlamydia trachomatis [13] = assay: Antimicrobial activity against Chlamydia trachomatis serovar D infected in human HeLa cells at 10 uM measured 44 hrs post infection relative to control; format: functional
Chlamydia trachomatis [14] = assay: Antimicrobial activity against Chlamydia trachomatis serovar LGV-L2 infected in human HeLa cells measured 44 to 48 hrs post infection by DAPI staining-based assay; format: functional, organism-based
Chlamydia trachomatis [15] = assay: Antimicrobial activity against Chlamydia trachomatis serovar A infected in human HeLa cells at 10 uM measured 44 hrs post infection relative to control; format: functional
Chlamydia trachomatis [16] = assay: Antimicrobial activity against Chlamydia trachomatis serovar LGV-L2 infected in human HeLa cells at 10 uM measured 44 hrs post infection relative to control; format: functional
[17] = 1-octanol-potassium phosphate buffer partition co-efficient, log P of the compound incubated overnight by shake-flask method; format: physicochemical
In short: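 Miniaturized shake-flask: 1-octanol pre-saturated with 0.1 M potassium phosphate pH 7.4 and buffer pre-saturated with octanol mixed 1:3 and 1:6; compound added from 10 mM DMSO stock; rotated overnight at rt, centrifuged 3500 rpm 30 min; each phase diluted in 60% acetonitrile with warfarin internal standard, quantified by UHPLC-MS/MS against 1-1000 nM external curve; ketoconazole control.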

HeLa = assay: Drug uptake in human HeLa cells infected with Chlamydia trachomatis serovar LGV-L2 at 1 uM after 48 hrs by laser confocal microscopy; format: ADME, cell-based; in short: as §1

Drug uptake (Chlamydia trachomatis [1])	EC50 (Chlamydia trachomatis [7]) [nM]	EC50 (Chlamydia trachomatis [10]) [nM]	SMILES	Activity (Chlamydia trachomatis [6]) [µM]	viability at 48 h, 25 µM [9] [%]	viability at 48 h, 10 µM [12] [%]	other results
Active	–	–	CC1=CC(C)=[N+]2C1=C(CCc1cc(=O)n3c(c1C1CC1)SCC3C(=O)Nc1cccc(C)c1)c1c(C)cc(C)n1[B-]2(F)F (stereo not given)	–	–	–	Drug uptake (Chlamydia trachomatis [2]): Not Active; Activity (Chlamydia trachomatis [3]): >95%; Drug uptake (Chlamydia trachomatis [4]): Not Active
–	58	59	Nc1c(Cc2cccc3ccccc23)c(C2CC2)c2n(c1=O)C(C(=O)Nc1ccccc1)CS2 (stereo not given)	0.25	98	101	logD [5]: 4.3; Activity [8]: Non-toxic; pKa [11]: 2.4; Activity (Candida albicans): Non-toxic; Activity (Escherichia coli): Non-toxic
–	–	254	O=C(Nc1ccccc1)c1csc2c(C3CC3)c(Cc3cccc4ccccc34)cc(=O)n12	2.5	73	87	fold change (FC) (Chlamydia trachomatis [13]): >=10000; EC50 (Chlamydia trachomatis [14]): 1250 nM; fold change (FC) (Chlamydia trachomatis [15]): >=10000; fold change (FC) (Chlamydia trachomatis [16]): >=10000; logP [17]: 5
Not Active	–	–	CC1=CC(C)=[N+]2C1=C(C)c1c(C)cc(C)n1[B-]2(F)F	–	–	–	Drug uptake (HeLa): Not Active
–	124	147	Cc1cccc(NC(=O)C2CSc3c(C4CC4)c(Cc4cccc5ccccc45)c(N)c(=O)n32)c1 (stereo not given)	1	97	98	–
–	99	140	Cc1ccc(NC(=O)C2CSc3c(C4CC4)c(Cc4cccc5ccccc45)c(N)c(=O)n32)cc1 (stereo not given)	0.25	98	98	–
